This passage reports EC50 and CC50 results from ChEMBL document CHEMBL1138928, “Toward orthopoxvirus countermeasures: a novel heteromorphic nucleoside of unusual structure” (J Med Chem, 2006).

Structures are written as SMILES.

Experiment [1] deals with Cowpox virus. The experiment is described as follows: Antiviral activity against TK+ cowpox virus delta crmA in HFF cells. Format: functional, organism-based.
Another experiment relates to HFF. Put plainly: Cytotoxicity against HFF cells by neutral red uptake assay. Format: functional. As to conditions: Homo sapiens. The essentials:
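Uninfected HFF cells are incubated with various drug concentrations for 7 days at 37 °C. Viability is read by Neutral Red uptake. CC50 is the concentration that reduces uptake by 50%.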

The subject of another experiment is Vaccinia virus. The experiment is described as follows: Antiviral activity against vaccinia virus in HFF cells by plaque reduction assay. Format: functional, organism-based. As to conditions: Orthopoxvirus vaccinia.
Experiment [2] deals with Cowpox virus. Put plainly: Antiviral activity against TK- cowpox virus TK:GFP lacZ in HFF cells. The experiment is classed as functional, organism-based.
Experiment [3] concerns Cowpox virus. The experiment is described as follows: Antiviral activity against cowpox virus in HFF cells by plaque reduction assay. The experiment is classed as functional, organism-based.

`N#CC1=C(N)OC2=C(C(=O)CCC2)C1c1cn([C@H]2C[C@@H](O)[C@@H](CO)O2)c(=O)[nH]c1=O` (stereo not given in full): the EC50 in the experiment with Cowpox virus [1] was 0.8 µM; with Vaccinia virus, 4.6 µM; in the experiment with Cowpox virus [2] it was 28 µM; in the experiment with Cowpox virus [3] it was 2 µM. The 50% cytotoxic concentration (CC50) in the experiment with HFF is greater than 300 µM.

On to `Nc1ccn(C[C@@H](CO)OCP(=O)(O)O)c(=O)n1` [CIDOFOVIR], for which the EC50 in the experiment with Cowpox virus [1] was found to be 3.3 µM; in the experiment on Vaccinia virus it was 24 µM; in the experiment on Cowpox virus [2] it was 5.2 µM; in the experiment with Cowpox virus [3], 40 µM. In the experiment on HFF, this compound returned a CC50 greater than 317 µM.

Take `O=c1[nH]c(=O)n([C@H]2C[C@H](O)[C@@H](CO)O2)cc1I` [IDOXURIDINE]: the EC50 in the experiment on Cowpox virus [1] amounted to 0.4 µM; in the experiment on Vaccinia virus it was 6 µM; with Cowpox virus [2], 27 µM; with Cowpox virus [3], 2 µM. Moreover, the CC50 in the experiment with HFF was greater than 260 µM.
